Calls of active or inactive are those of the source.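 How the source made its calls, unless noted: active means inhibition at or above 50% at 10 µM; inactive means inhibition below 50%.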
Key:
[1] = inhibitors of TNFa-induced NFkB p65 translocation, primary screen, imaging, HUVEC, MLSMR starter and 10KST1 sets (AID 438;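 active means inhibition above 20% together with a positive visual image hit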;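 further: compound added about 3h40 before a 20 min TNFalpha stimulation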;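 on inhibition: signal is the nuclear over cytoplasmic p65 intensity ratio per well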); conditions: HUVEC TNFa-induced p65 nuclear translocation; cell count: measured here: nuclei count (cytotoxicity indicator), at 2.08 µM; inhibition: at 2 µM, stronger effect = higher value, 0% TNFa-plus-vehicle, 100% no-TNFa wells
[2] = reduction of polyQ htt aggregates in cells – imaging, exon1htt(103Q)mCFP cells, high-content imaging, primary screen (AID 483;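 active means visual image review flags a hit and inhibition of aggregation exceeds 20%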;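 further: compound exposure lasted 3 days before fixation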;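 on nuclei count: percent of the per-plate median nuclei count of sample wells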); conditions: exon1htt(103Q)mCFP cell line, aggregate imaging, at 2 µM; inhibition of aggregation: stronger effect = higher value; nuclei count: measured here: cell count, toxicity
[3] = endothelial E-selectin expression blockers – imaging, HUVEC, immunofluorescence, MLSMR starter and 10KST1 sets, primary screen (AID 487;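 active means visually confirmed hit in the image check and inhibition above 20%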;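 on inhibition: signal is fraction of cell area covered by stained E-selectin grains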;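 on nuclei count: 100% = median nuclei count of all wells on the same plate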); conditions: HUVEC TNFalpha-induced E-selectin immunofluorescence imaging, at 2 µM; inhibition: stronger effect = higher value; nuclei count: measured here: cell number, toxicity
[4] = molecular target: Voltage-gated potassium channel subunit beta-2 (Rattus norvegicus) (UniProt P62483); assay: inhibitors of rat Kvbeta2 reductase activity – biochemical, NADPH fluorescence, primary screen (AID 622;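 active means fluorescence slope higher than the sample average by over 3 SD, cut at about -0.22 in these data, passing the limit was not always enough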;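 further: slope of raw intensity against log time taken from 70 to 1610 s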); conditions: recombinant KvBeta, 4-cyanobenzaldehyde reduction, at 10 µM, stronger effect = higher value
[5] = molecular target: Voltage-gated potassium channel subunit beta-2 (Rattus norvegicus) (UniProt P62483); assay: enhancers of rat Kvbeta2 NADPH turnover – biochemical, NADPH fluorescence, primary screen (AID 623;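 active means NADPH fluorescence slope more negative than the mean of all samples by about 3 SD, 99.7% confidence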;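 further: fluorescence intensity change per second fitted from 20 to 320 s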); conditions: Recombinant KvBeta, NADPH fluorescence decrease slope, 10 min; at 10 µM; stronger effect = lower value
[6] = molecular target: Muscarinic acetylcholine receptor M4 (Homo sapiens) (UniProt P08173); assay: M4-linked GIRK flux change, two-sided – cell-based, HEK293 M4/GIRK, thallium flux, BTC-AM, M4 allosteric agonist project, primary screen (AID 625;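 active means fluorescence slope after compound addition differing from the mean of all tested samples at 99.7% confidence, mostly higher but some lower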;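 further: thallium influx through GIRK channels coupled to M4 in HEK293 cells with BTC-AM dye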); conditions: at 10 µM, actives lie on both sides
How it was run: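 Assay system: HEK293 cells with M4 receptor and GIRK channels / Controls: carbachol and DMSO controls / Schedule: 1 h dye loading, 2 min kinetic read / Technique: kinetic fluorescence with BTC-AM dye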

[7] = blockers of RIG-like receptor reporter activation – cell-based, Sendai virus stimulus, luciferase, 10K MLSCN set, TLR/RLR signaling modifier project, primary screen (AID 602276); conditions: HEK293 RL24 IRF3 luciferase reporter, at 10 µM, stronger effect = higher value;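 further: firefly luciferase from ISG56 promoter only with Renilla not read in this screen; 0% = Sendai virus plus DMSO and 100% = medium plus DMSO without virus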
[8] = TLR3 IRF3 reporter activation blockers – cell-based, poly I:C stimulus, luciferase, 10K MLSCN set, primary screen (AID 602277;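 active means inhibition of the reporter signal at or above 50%; inactive means inhibition below 50%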); conditions: HEK293-TLR3 RL24 IRF3 luciferase reporter, at 10 µM, stronger effect = higher value

Muscarinic acetylcholine receptor M4 (Homo sapiens), sequence (P08173 whole entry, looked up): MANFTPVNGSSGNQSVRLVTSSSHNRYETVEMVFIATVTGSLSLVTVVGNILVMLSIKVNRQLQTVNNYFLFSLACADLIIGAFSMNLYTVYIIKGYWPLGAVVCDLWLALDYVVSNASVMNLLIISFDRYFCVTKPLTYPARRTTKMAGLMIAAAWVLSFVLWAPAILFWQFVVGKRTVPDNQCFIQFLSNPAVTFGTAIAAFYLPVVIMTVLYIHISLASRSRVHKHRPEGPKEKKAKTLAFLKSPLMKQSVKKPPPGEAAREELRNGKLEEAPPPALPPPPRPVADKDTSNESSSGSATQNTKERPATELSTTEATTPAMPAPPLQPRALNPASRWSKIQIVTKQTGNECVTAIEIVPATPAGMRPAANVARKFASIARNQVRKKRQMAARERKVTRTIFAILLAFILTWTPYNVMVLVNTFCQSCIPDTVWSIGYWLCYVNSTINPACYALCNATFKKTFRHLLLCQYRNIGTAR
Voltage-gated potassium channel subunit beta-2 (Rattus norvegicus), sequence (P62483 whole entry, looked up): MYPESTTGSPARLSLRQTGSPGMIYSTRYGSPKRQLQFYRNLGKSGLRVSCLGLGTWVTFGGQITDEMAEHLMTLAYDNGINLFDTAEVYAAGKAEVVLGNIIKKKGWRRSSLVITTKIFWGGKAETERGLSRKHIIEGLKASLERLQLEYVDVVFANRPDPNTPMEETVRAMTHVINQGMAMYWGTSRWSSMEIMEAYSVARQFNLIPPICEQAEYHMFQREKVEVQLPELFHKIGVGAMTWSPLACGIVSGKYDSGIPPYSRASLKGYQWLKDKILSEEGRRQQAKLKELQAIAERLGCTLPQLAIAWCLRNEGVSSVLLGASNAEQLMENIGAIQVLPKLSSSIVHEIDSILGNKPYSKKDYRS

For `O=C(c1ccccc1)c1ccc(N2CCOCC2)c(NC(=O)c2ccco2)c1`, the cell count [1] was 318, the inhibition [1] was -13% (inactive) and the inhibition of aggregation [2] was -8.7% (inactive). For the same molecule, the nuclei count [2] was 114%, the inhibition [3] was -23.2% (inactive) and the nuclei count [3] was 119%. For the same molecule, the fluorescence slope [4] was -0.421 (inactive), the NADPH fluorescence slope [5] was 1e-05 (inactive) and the fluorescence slope [6] was 0.0062 (inactive). For the same molecule, the inhibition [7] was 14.1% (inactive) and the inhibition [8] was 17.3% (inactive).
With `COC(=O)c1sccc1NC(=O)c1ccncc1` the cell count [1] was 467, the inhibition [1] was 5.7% (inactive) and the inhibition of aggregation [2] was 7.5% (inactive). The nuclei count [2] was 103%, the inhibition [3] was -36.5% (inactive) and the nuclei count [3] was 122%. The fluorescence slope [4] was -0.49 (inactive), the NADPH fluorescence slope [5] was -3.8e-05 (inactive) and the fluorescence slope [6] was 0.00518 (inactive). For the same molecule, the inhibition [7] was 12% (inactive) and the inhibition [8] was -9.7% (inactive).
With `O=C(CCNC(=O)Cn1ccc2ccccc2c1=O)NCCN1CCN(c2ccccc2F)CC1` the cell count [1] was 335, the inhibition [1] was -5.7% (inactive) and the inhibition of aggregation [2] was -19.4% (inactive). For the same molecule, the nuclei count [2] was 104%, the inhibition [3] was 1.6% (inactive) and the nuclei count [3] was 104%. For the same molecule, the fluorescence slope [4] was -0.528 (inactive), the NADPH fluorescence slope [5] was 3.6e-05 (inactive) and the fluorescence slope [6] was 0.00558 (inactive). For the same molecule, the inhibition [7] was 12.1% (inactive) and the inhibition [8] was 14.1% (inactive).
With `CCOC(=O)Cn1nnnc1CN(Cc1ccc(OC)cc1)Cc1cc2cc(C)cc(C)c2[nH]c1=O` the cell count [1] was 614, the inhibition [1] was 6.2% (inactive) and the inhibition of aggregation [2] was -1.3% (inactive). The nuclei count [2] was 117%, the inhibition [3] was -50.4% (inactive) and the nuclei count [3] was 117%. The fluorescence slope [4] was -0.595 (inactive), the NADPH fluorescence slope [5] was -3.9e-05 (inactive) and the fluorescence slope [6] was 0.00531 (inactive). For the same molecule, the inhibition [7] was -8.1% (inactive) and the inhibition [8] was -1.09% (inactive).
With `Cc1cccc(-n2ncc(C#N)c2N)c1` the cell count [1] was 644, the inhibition [1] was -3% (inactive) and the inhibition of aggregation [2] was 11.6% (inactive). The nuclei count [2] was 97%, the inhibition [3] was -44.1% (inactive) and the nuclei count [3] was 144%. The fluorescence slope [4] was -0.482 (inactive), the NADPH fluorescence slope [5] was -2.8e-06 (inactive) and the fluorescence slope [6] was 0.00451 (inactive). The inhibition [7] was 18% (inactive) and the inhibition [8] was 12.7% (inactive).
For `N#CCSCC(=O)Nc1ccc(F)cc1`, the cell count [1] was 511, the inhibition [1] was 4.1% (inactive) and the inhibition of aggregation [2] was -5.3% (inactive). The nuclei count [2] was 108%, the inhibition [3] was 10.5% (inactive) and the nuclei count [3] was 99.2%. The fluorescence slope [4] was -0.462 (inactive), the NADPH fluorescence slope [5] was -5.6e-05 (inactive) and the fluorescence slope [6] was 0.00474 (inactive). For the same molecule, the inhibition [7] was 13.5% (inactive) and the inhibition [8] was 26.3% (inactive).
In the case of `CC(Oc1ccc2oc(-c3ccccc3)c(C(=O)O)c2c1)C(=O)O` (centres undefined), the cell count [1] is reported as 371, the inhibition [1] is reported as 10.6% (inactive) and the inhibition of aggregation [2] is reported as 9% (inactive). The nuclei count [2] was 104%, the inhibition [3] was 27.6% (inactive) and the nuclei count [3] was 89.9%. For the same molecule, the fluorescence slope [4] was -0.158 (inactive), the NADPH fluorescence slope [5] was -5.4e-05 (inactive) and the fluorescence slope [6] was 0.00531 (inactive). For the same molecule, the inhibition [7] was 7.55% (inactive) and the inhibition [8] was 16.2% (inactive).
With `COC(=O)c1[nH]c2ccccc2c1NS(=O)(=O)c1ccc(OC)cc1OC` the cell count [1] was 655, the inhibition [1] was -11.9% (inactive) and the inhibition of aggregation [2] was 13% (inactive). The nuclei count [2] was 103%, the inhibition [3] was -72% (inactive) and the nuclei count [3] was 118%. For the same molecule, the fluorescence slope [4] was -0.524 (inactive), the NADPH fluorescence slope [5] was -0.000111 (inactive) and the fluorescence slope [6] was 0.00563 (inactive). The inhibition [7] was 19.9% (inactive) and the inhibition [8] was 37.3% (inactive).
In the case of `CCCn1c(NCc2ccc3c(c2)OCO3)nc2ccccc21`, the cell count [1] is reported as 650, the inhibition [1] is reported as -6.8% (inactive) and the inhibition of aggregation [2] is reported as 2.4% (inactive). For the same molecule, the nuclei count [2] was 97.6%, the inhibition [3] was 32% (inactive) and the nuclei count [3] was 93.5%. The fluorescence slope [4] was -0.537 (inactive), the NADPH fluorescence slope [5] was -5.7e-05 (inactive) and the fluorescence slope [6] was 0.00348 (inactive). The inhibition [7] was -9.91% (inactive) and the inhibition [8] was -7.89% (inactive).
With `COc1ccc(/C(O)=C2/C(=O)C(=O)N(CC3CCCO3)C2c2cccc(OC)c2)cc1` (centres undefined) the cell count [1] was 717, the inhibition [1] was 3.9% (inactive) and the inhibition of aggregation [2] was -15.3% (inactive). For the same molecule, the nuclei count [2] was 118%, the inhibition [3] was 36.2% (inactive) and the nuclei count [3] was 97.6%. The fluorescence slope [4] was -0.429 (inactive), the NADPH fluorescence slope [5] was -3.2e-05 (inactive) and the fluorescence slope [6] was 0.00604 (inactive). The inhibition [7] was 14.7% (inactive) and the inhibition [8] was 21.1% (inactive).
For `CCSCCC(NC1=CC(=O)CC(C)(C)C1)C(=O)O` (centres undefined), the cell count [1] was 353, the inhibition [1] was 9.3% (inactive) and the inhibition of aggregation [2] was 13.5% (inactive). The nuclei count [2] was 98%, the inhibition [3] was -77.8% (inactive) and the nuclei count [3] was 94.9%. The fluorescence slope [4] was -0.566 (inactive), the NADPH fluorescence slope [5] was -6.6e-05 (inactive) and the fluorescence slope [6] was 0.00496 (inactive). The inhibition [7] was -16.8% (inactive) and the inhibition [8] was 98.7% (active).
With `COC(=O)c1cc(Br)c(=O)n(CCN2CCOCC2)c1` the cell count [1] was 563, the inhibition [1] was 5.4% (inactive) and the inhibition of aggregation [2] was 1.7% (inactive). For the same molecule, the nuclei count [2] was 96.1%, the inhibition [3] was 5.8% (inactive) and the nuclei count [3] was 104%. For the same molecule, the fluorescence slope [4] was -0.43 (inactive), the NADPH fluorescence slope [5] was -6.4e-05 (inactive) and the fluorescence slope [6] was 0.00578 (inactive). The inhibition [7] was 13% (inactive) and the inhibition [8] was 20.6% (inactive).
For `CC1CCCC(NC(=O)CN2CCN(Cc3ccc(Cl)cc3)C2=O)C1C` (centres undefined), the cell count [1] was 512, the inhibition [1] was -6% (inactive) and the inhibition of aggregation [2] was -24.6% (inactive). For the same molecule, the nuclei count [2] was 58.8%, the inhibition [3] was -27.1% (inactive) and the nuclei count [3] was 98%. The fluorescence slope [4] was -0.553 (inactive), the NADPH fluorescence slope [5] was -3.7e-05 (inactive) and the fluorescence slope [6] was 0.00646 (inactive). The inhibition [7] was 14.7% (inactive) and the inhibition [8] was 20.9% (inactive).
In the case of `Cc1ccccc1NC(=O)c1ccccc1`, the cell count [1] is reported as 373, the inhibition [1] is reported as 1.7% (inactive) and the inhibition of aggregation [2] is reported as 13.2% (inactive). The nuclei count [2] was 104%, the inhibition [3] was -49.6% (inactive) and the nuclei count [3] was 110%. The fluorescence slope [4] was -0.469 (inactive), the NADPH fluorescence slope [5] was 2.1e-05 (inactive) and the fluorescence slope [6] was 0.00509 (inactive). For the same molecule, the inhibition [7] was 1.39% (inactive) and the inhibition [8] was -13% (inactive).
